Data: ChEMBL document CHEMBL1148506, “Structure-activity relationships of new 1H-imidazo[4,5-c]quinolin-4-amine derivatives as allosteric enhancers of the A3 adenosine receptor” (J Med Chem, 2006)

How the values were obtained:
[1] = target: T1, Adenosine receptor A3 (Homo sapiens) (UniProt P0DMS8); assay: Decrease in dissociation of [125I]I-AB-MECA from human adenosine A3 receptor in CHO membrane at 10 uM relative to control after 30 min; type: cell membranes; set-up: scale not given: the % may be the effect or the level left
T1 sequence (whole entry): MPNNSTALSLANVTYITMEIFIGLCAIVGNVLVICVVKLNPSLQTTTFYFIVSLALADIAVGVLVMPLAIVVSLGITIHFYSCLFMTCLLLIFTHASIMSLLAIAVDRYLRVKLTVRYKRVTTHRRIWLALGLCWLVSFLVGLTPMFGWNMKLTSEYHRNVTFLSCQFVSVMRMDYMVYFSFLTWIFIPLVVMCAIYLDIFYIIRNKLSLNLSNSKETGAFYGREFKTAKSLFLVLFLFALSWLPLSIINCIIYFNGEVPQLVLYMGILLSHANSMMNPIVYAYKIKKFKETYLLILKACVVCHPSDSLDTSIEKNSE
In short: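 Membranes (20 μg) preloaded with 0.5 nM [125I]I-AB-MECA, 60 min at 25°C, in 50 mM Tris-HCl pH 8.0 with 10 mM MgCl2 and 1 mM EDTA. Dissociation started with 3 μM Cl-IB-MECA, with or without 10 μM modulator. Binding read by rapid filtration at 30 min; reported as % decrease in dissociation versus control (100%).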

Adenosine receptor A2a [2] = target: T2, Adenosine receptor A2a (Homo sapiens, UniProt P29274); assay: Displacement of [3H]CGS21680 from human adenosine A2A receptor in HEK293 cells at 10 uM
T2 sequence (P29274 whole entry): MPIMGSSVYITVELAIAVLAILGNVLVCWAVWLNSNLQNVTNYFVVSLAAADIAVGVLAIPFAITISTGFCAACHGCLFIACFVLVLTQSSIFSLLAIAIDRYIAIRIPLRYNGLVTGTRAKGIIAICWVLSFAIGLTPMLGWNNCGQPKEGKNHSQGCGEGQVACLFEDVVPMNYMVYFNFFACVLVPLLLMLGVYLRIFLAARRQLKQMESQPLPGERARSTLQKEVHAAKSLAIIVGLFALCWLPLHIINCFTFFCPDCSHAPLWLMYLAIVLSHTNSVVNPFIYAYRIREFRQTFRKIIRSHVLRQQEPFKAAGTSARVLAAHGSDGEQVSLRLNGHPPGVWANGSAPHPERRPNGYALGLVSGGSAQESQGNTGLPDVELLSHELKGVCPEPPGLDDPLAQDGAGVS

[3] = target: T1, Adenosine receptor A3 (Homo sapiens); assay: Displacement of [125I]I-AB-MECA from human adenosine A3 receptor in CHO membrane at 10 uM; type: cell membranes
In short: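 Membranes from CHO cells stably expressing human A3AR (20 μg protein) incubated with 0.5 nM [125I]I-AB-MECA and 10 μM test ligand, 60 min at 25°C, in 50 mM Tris·HCl pH 8.0, 10 mM MgCl2, 1 mM EDTA. Nonspecific binding defined with 10 μM NECA; filtration, gamma counting. Mean of 2-4 experiments in duplicate.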

[4] = target: T3, Adenosine receptor A2b (Homo sapiens) (UniProt P29275); assay: Antagonist activity at human adenosine A2B receptor assessed as inhibition of NECA-induced cAMP accumulation in CHO membrane at 10 uM; set-up: scale not given: the % may be the effect or the level left
T3 sequence (whole entry): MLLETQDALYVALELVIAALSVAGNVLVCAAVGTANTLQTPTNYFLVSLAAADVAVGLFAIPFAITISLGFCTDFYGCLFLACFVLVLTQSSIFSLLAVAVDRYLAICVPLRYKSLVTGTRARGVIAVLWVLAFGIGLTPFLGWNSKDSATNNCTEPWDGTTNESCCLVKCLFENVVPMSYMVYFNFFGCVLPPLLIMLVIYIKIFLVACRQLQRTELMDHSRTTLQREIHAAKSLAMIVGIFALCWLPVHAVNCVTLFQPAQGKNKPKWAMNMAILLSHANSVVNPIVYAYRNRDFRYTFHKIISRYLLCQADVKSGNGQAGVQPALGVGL

Adenosine receptor A2a [5] = target: T2, Adenosine receptor A2a; assay: Displacement of [3H]CGS21680 from human adenosine A2A receptor in HEK293 cells
[6] = target: T1, Adenosine receptor A3 (Homo sapiens); assay: Increase of efficacy at human adenosine A3 receptor in CHO cells at 10 uM relative to 2-Cl-IB-MECA
[7] = target: T4, Adenosine receptor A1 (Homo sapiens) (UniProt P30542); assay: Displacement of [3H]R-PIA from human adenosine A1 receptor in CHO membrane at 10 uM; type: cell membranes
T4 sequence (whole entry): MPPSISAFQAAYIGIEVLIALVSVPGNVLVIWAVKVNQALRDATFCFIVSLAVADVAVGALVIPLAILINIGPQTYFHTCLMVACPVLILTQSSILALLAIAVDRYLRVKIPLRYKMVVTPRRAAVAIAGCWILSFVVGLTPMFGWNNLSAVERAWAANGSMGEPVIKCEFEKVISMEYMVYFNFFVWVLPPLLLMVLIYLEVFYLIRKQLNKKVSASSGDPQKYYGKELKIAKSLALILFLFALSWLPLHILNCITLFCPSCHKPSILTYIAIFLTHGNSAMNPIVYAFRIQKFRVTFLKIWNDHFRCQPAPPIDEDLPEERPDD

Adenosine receptor A1 = target: T5, Adenosine receptor A1 (Homo sapiens, UniProt P30542); assay: Displacement of [3H]R-PIA from human adenosine A1 receptor in CHO membrane; type: cell membranes
T5 sequence (P30542 whole entry): T4 sequence (whole entry)
In short: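 Membranes (40 μg/tube) from CHO cells stably expressing human A1AR, incubated with 2 nM [3H]R-PIA at 25 °C for 60 min in 50 mM Tris·HCl pH 7.4, 10 mM MgCl2. Membranes stored with 3 U/mL adenosine deaminase. Nonspecific binding defined with 10 μM N6-cyclopentyladenosine. Reaction ended by GF/B filtration.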

| SMILES | Activity [1] [%] | Activity (Adenosine receptor A2a [2]) [%] | Activity [3] [%] | Activity [4] [%] | Ki (Adenosine receptor A2a [5]) [µM] | Activity [6] [%] | Activity [7] [%] | Ki (Adenosine receptor A1) [µM] |
| --- | --- | --- | --- | --- | --- | --- | --- | --- |
| COc1ccc(CNc2[nH]c3ccccc3c3nc(C4CCCC4)nc2-3)cc1 | 101 | 60 | 80 | 0.3 | – | 109 | 59 | – |
| Clc1ccc(Nc2[nH]c3ccccc3c3ncnc2-3)cc1Cl | 91 | -0.8 | 39 | 10.2 | – | 92 | 1.8 | – |
| Clc1ccc(Nc2[nH]c3ccccc3c3nc(-c4ccco4)nc2-3)cc1Cl | 98 | 70 | 78 | 9 | – | 95 | -4 | – |
| CCCCCc1nc2c(Nc3ccc(Cl)c(Cl)c3)[nH]c3ccccc3c-2n1 | 116 | -1 | 84 | -9.3 | – | 102 | 43.9 | – |
| c1ccc(CCNc2[nH]c3ccccc3c3nc(C4CCCC4)nc2-3)cc1 | 154 | 91 | 84 | -11.6 | – | 137 | 52 | – |
| Clc1ccc(Nc2nc3ccccc3c3[nH]c(C4CCCC4)nc23)cc1Cl | 144 | 0 | 67 | -6.7 | > 10 | 141 | 15 | > 10 |
| c1ccc2c3nc(C4CCCC4)nc-3c(Nc3ccc4c(c3)CCC4)[nH]c2c1 | 108 | 8 | 69 | -10.7 | – | 111 | 21 | – |
| c1ccc(CNc2[nH]c3ccccc3c3nc(C4CCCC4)nc2-3)cc1 | 145 | 77 | 86 | -3.4 | – | 147 | 28 | – |
| OCc1cccc(Nc2[nH]c3ccccc3c3nc(C4CCCC4)nc2-3)c1 | 129 | 49 | 56 | -4.1 | – | 118 | 51 | – |

Now from value to molecule, other results behind:

| Activity [1] [%] | Activity (Adenosine receptor A2a [2]) [%] | Activity [3] [%] | Activity [4] [%] | Ki (Adenosine receptor A2a [5]) [µM] | Activity [6] [%] | Activity [7] [%] | SMILES | Ki (Adenosine receptor A1) [µM] |
| --- | --- | --- | --- | --- | --- | --- | --- | --- |
| 166 | 16 | 92 | 7.3 | > 10 | 132 | – | COc1ccc(Nc2nc3ccccc3c3nc(C4CCCC4)[nH]c23)cc1 | – |
| 173 | -1 | 45 | -5.6 | – | 145 | -2 | Clc1ccc(Nc2nc3ccccc3c3nc(C4CCCCC4)[nH]c23)cc1Cl | – |
| 174 | – | 90 | -6.8 | – | 138 | – | c1ccc(Nc2nc3ccccc3c3[nH]c(C4CCCC4)nc23)cc1 | – |
| – | 0.4 | 52 | -5.5 | – | 126 | -5 | Clc1ccc(Nc2nc3ccccc3c3[nH]c(C4CCC4)nc23)cc1Cl | – |
| 109 | 68 | 67 | 5 | – | 96 | 56 | c1ccc2c3nc(C4CCCC4)nc-3c(Nc3ccc4c[nH]nc4c3)[nH]c2c1 | – |
| 126 | 74 | 89 | 10.1 | – | 125 | 70 | c1ccc2c3nc(C4CCCC4)nc-3c(Nc3ccc4cc[nH]c4c3)[nH]c2c1 | – |
| 130 | -2 | 68 | -7.3 | – | 115 | -4 | Clc1ccc(Nc2nc3ccccc3c3[nH]c(C4CCCCCC4)nc23)cc1Cl | – |
| 153 | – | 87 | -4.1 | – | 128 | – | Cc1ccc(Nc2nc3ccccc3c3[nH]c(C4CCCC4)nc23)cc1 | – |
| 159 | 17 | 82 | -10.2 | > 10 | 136 | 22 | Clc1ccc(Nc2nc3ccccc3c3[nH]c(C4CCCC4)nc23)cc1 | > 10 |
